# Source: publication PMC4075068 (Bioorganic & medicinal chemistry letters, 2014)
# Assays:
# tier 1 DMPK panel = type: in vitro ADME; settings: compared with 10b
# [1] = predicted hepatic clearance, rat; type: in vitro ADME
# [2] = predicted hepatic clearance, human; type: in vitro ADME
# mGlu3 = mGlu3 (Rattus norvegicus, UniProt P31422); assay: mGlu family selectivity screen, fold-shift of glutamate response; type: cell-based; settings: 10 μM
# rat mGlu2 = rat mGlu2 (Rattus norvegicus, UniProt P31421); type: cell-based
# rat mGlu2, sequence (P31421 19-872): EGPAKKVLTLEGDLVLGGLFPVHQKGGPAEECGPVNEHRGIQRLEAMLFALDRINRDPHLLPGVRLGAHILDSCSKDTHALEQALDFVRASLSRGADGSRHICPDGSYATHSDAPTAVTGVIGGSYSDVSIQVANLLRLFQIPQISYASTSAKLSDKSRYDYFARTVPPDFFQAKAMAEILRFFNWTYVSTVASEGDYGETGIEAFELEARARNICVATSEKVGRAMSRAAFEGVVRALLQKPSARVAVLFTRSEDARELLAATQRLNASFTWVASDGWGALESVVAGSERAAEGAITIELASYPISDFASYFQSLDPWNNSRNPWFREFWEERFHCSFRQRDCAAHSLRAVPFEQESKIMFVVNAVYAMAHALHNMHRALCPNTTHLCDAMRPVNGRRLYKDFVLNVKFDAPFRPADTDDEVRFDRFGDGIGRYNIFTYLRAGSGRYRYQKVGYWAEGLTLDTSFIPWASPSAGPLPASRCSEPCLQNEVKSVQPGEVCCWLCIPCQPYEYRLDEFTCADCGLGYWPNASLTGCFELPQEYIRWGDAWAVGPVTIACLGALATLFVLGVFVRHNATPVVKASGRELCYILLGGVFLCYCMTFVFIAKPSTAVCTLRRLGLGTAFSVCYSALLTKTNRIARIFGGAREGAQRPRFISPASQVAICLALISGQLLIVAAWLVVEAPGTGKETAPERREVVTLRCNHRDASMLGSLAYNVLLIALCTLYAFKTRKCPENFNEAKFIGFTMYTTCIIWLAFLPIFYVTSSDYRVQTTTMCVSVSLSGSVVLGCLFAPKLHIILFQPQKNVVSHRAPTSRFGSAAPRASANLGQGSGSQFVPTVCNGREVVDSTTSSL
# Procedure, shortened: (§1)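 Kinetic plate-based calcium fluorescence readout in cells expressing mGlu2 or mGlu3. For IC50, the test compound was titrated from 1 nM upward against an EC76 of glutamate at mGlu2 or an EC87 at mGlu3. For mechanism, the test compound was held at several fixed concentrations while glutamate was titrated from 1 nM upward, and shifts in the glutamate curve were assessed. Three independent experiments.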
# rat mGlu3 = rat mGlu3 (Rattus norvegicus, UniProt P31422); type: cell-based
# rat mGlu3, sequence (P31422 23-879): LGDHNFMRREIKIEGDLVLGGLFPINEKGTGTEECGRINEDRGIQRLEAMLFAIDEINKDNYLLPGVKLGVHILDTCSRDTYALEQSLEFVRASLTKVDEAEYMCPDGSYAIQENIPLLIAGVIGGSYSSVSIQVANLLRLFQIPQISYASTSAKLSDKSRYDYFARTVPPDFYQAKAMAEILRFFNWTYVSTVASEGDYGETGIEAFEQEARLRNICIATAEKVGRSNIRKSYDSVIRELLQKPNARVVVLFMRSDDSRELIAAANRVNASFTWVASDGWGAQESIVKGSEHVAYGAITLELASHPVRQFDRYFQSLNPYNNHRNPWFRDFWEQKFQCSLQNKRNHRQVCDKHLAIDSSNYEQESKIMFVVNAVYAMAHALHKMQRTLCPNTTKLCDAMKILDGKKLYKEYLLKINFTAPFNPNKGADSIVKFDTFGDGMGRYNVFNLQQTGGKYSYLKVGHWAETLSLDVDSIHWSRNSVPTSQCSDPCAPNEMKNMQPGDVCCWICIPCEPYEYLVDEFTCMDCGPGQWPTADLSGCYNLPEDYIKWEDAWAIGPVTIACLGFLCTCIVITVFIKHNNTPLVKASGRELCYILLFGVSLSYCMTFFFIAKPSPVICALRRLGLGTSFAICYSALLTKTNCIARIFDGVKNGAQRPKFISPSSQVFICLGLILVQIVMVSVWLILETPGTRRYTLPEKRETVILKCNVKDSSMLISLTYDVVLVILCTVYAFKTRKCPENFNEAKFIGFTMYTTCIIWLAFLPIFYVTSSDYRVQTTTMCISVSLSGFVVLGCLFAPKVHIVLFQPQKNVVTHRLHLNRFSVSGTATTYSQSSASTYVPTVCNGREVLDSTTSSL
# Procedure, shortened: as §1
# mGlu2 = mGlu2 (Rattus norvegicus, UniProt P31421); assay: mGlu family selectivity screen, fold-shift of glutamate response; type: cell-based; settings: 10 μM
# mGlu2, sequence (P31421 19-872): as the sequence (P31421 19-872) above
# the other mGlus = assay: mGlu family selectivity screen, fold-shift of glutamate response; type: cell-based; settings: 10 μM
# Procedure, shortened: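 Fold-shift of glutamate-evoked signaling measured at group I and group III mGlu receptors. Group I receptors read out by calcium response; group III receptors read out by GIRK response.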
# [3] = fixed concentrations against glutamate 1 nM – 30 μM
# mGlu3, sequence (P31422 23-879): as the sequence (P31422 23-879) above
DMPK properties (tier 1 DMPK panel),"predicted clearance CLhep, rat [1] [mL/min/kg]","predicted clearance CLhep, human [2] [mL/min/kg]",increase in potency at mGlu2 compared to 7d (rat mGlu2) [fold],mechanism of action at mGlu2 (progressive fold-shift of glutamate response) (rat mGlu2; [3]),increase in potency at mGlu3 compared to 7d (rat mGlu3),mechanism of action at mGlu3 (progressive fold-shift of glutamate response) (rat mGlu3; [3]),Compound,effect on glutamate response at mGlu3 (mGlu3),effect on glutamate response at mGlu2 (mGlu2),effect on responses of the other mGlus to glutamate (the other mGlus)
similarly poor DMPK properties,–,–,–,–,–,–,Cn1c(=O)c2ccc(-c3cccnc3)cc2n2nc(-c3ccc(F)cc3)cc12 [7ab],–,–,–
–,54.7,18.7,~3.5,acting as a NAM,over 2 fold,acting as a NAM,"Cn1c(=O)c2ccc(-c3cncnc3)cc2n2nc(-c3ccccc3)cc12 [10b, 4-methyl-2-phenyl-8-(pyrimidin-5-yl)pyrazolo[1,5-a]quinazolin-5(4H)-one]",completely blocked the glutamate response,completely blocked the glutamate response,did not alter the responses
